Assay results taken from ChEMBL document CHEMBL5154742, “Thiosugar naphthalene diimide conjugates: G-quadruplex ligands with antiparasitic and anticancer activity” (Eur J Med Chem, 2022).

How the values were obtained:
[1] = Cytotoxicity against human MRC5 cells assessed as reduction in cell viability incubated for 48 hrs by MTT assay; assay type: toxicity, cell-based
Method in brief: (§1)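 MTT assay: 5×10^3 cells per well in DMEM with 10% hiFBS (4.5 g/L glucose for HT-29, 1 g/L for MRC-5), exposed to increasing compound concentrations for 48 h at 37 °C. MTT added for 4 h, formazan dissolved in DMSO, absorbance read at 575 nm. IC50 from four-parameter logistic fit.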

[2] = Selectivity index, ratio of IC50 for human MRC5 cells to IC50 for human HT-29 cells; assay type: toxicity; conditions: MRC5 cells versus HT-29 cells, read-out: Selectivity Index
Method in brief: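 Selectivity index: MRC-5 IC50 divided by HT-29 IC50.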

[3] = Selectivity index, ratio of IC50 for cytotoxicity against human MRC5 cells to IC50 for antileishmanial activity against Leishmania major (MHOM/IL/80/Friedlin) promastigotes; assay type: toxicity, cell-based; conditions: read-out: Selectivity Index
Method in brief: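 Selectivity index: MRC-5 IC50 divided by L. major promastigote IC50.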

[4] = Drug uptake in Trypanosoma brucei at 10 uM incubated for 2 hrs by fluorescence based multiplate reader method; assay type: ADME
Quadruplex DNA [5] = experiment: Binding affinity to human G-quadruplex telomeric DNA F21T (5'-duplex GGG TTAGGG TTAGGG TTAGGG-3') assessed as change in melting temperature at 1 uM incubated for 5 min by FRET assay; assay type: nucleic-acid assay
Method in brief: (§2)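 Fluorescently labelled oligonucleotide annealed (95 °C, 5 min) in 10 mM lithium cacodylate/90 mM LiCl, pH 7.2; 0.2 μM final, with or without ligand. Held 5 min at 25 °C, then heated 0.5 °C/min to 95 °C. Tm taken at normalized signal 0.5; ΔTm = Tm with ligand minus Tm without. Tested in duplicate.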

Leishmania major = experiment: Antileishmanial activity against Leishmania major (MHOM/IL/80/Friedlin) promastigotes assessed as reduction in parasite growth incubated for 72 hrs by MTT assay; assay type: functional, organism-based
Method in brief: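 L. major Friedlin promastigotes, 1×10^6/mL in modified RPMI-1640 with 10% hiFBS, exposed to increasing compound concentrations for 72 h at 28 °C; proliferation read by MTT; IC50 from four-parameter logistic fit versus untreated controls.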

Quadruplex DNA [6] = experiment: Binding affinity to human G-quadruplex telomeric DNA F21T (5'-duplex GGG TTAGGG TTAGGG TTAGGG-3') assessed as change in melting temperature at 5 uM incubated for 5 min by FRET assay; assay type: nucleic-acid assay; method in brief: as §2
[7] = Selectivity index, ratio of IC50 for cytotoxicity against human MRC5 cells to IC50 for antitrypanosomal activity against Trypanosoma brucei; assay type: toxicity, cell-based; conditions: MRC5 cells versus Trypanosoma brucei, read-out: Selectivity Index
Method in brief: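 Selectivity index: MRC-5 IC50 divided by T. brucei IC50.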

HT-29 = experiment: Cytotoxicity against human HT-29 cells assessed as reduction in cell viability incubated for 48 hrs by MTT assay; assay type: functional, cell-based; conditions: HT-29, 48 h; method in brief: as §1
Trypanosoma brucei = experiment: Antitrypanosomal activity against Trypanosoma brucei incubated for 72 hrs by alamar blue dye based fluorimetry analysis; assay type: functional, organism-based
Method in brief: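 Bloodstream-form T. brucei S16 (Lister 427, MiTat 1.2), 1×10^3 per well in HMI-9 with 20% hiFBS, exposed to increasing compound concentrations for 72 h at 37 °C, 5% CO2. Resazurin then added for 4 h, cells lysed with SDS, fluorescence read at ex 550/em 590 nm. IC50 from four-parameter logistic fit; three independent runs, each in triplicate.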

Drug uptake [4]: 6.8%
ΔTm (Quadruplex DNA [5]): 1 °C
ΔTm (Quadruplex DNA [6]): 5 °C
IC50 (Trypanosoma brucei): 0.85 µM
Structure (SMILES): O=C1c2ccc3c4c(c(NCc5cn(CCS[C@@H]6O[C@H](CO)[C@H](O)[C@H](O)[C@H]6O)nn5)cc(c24)C(=O)N1CCN1CCOCC1)C(=O)N(CCN1CCOCC1)C3=O
IC50 at 48 h [1]: 23.5 µM
selectivity ratio [2]: 0.9
selectivity ratio [3]: 0.8
IC50 (Leishmania major): 30 µM
selectivity ratio [7]: 27.6
IC50 (HT-29): 26.5 µM
